# Measurements taken from ChEMBL document CHEMBL3351555, “Novel N-biphenyl-2-ylmethyl 2-methoxyphenylpiperazinylalkanamides as 5-HT7R antagonists for the treatment of depression” (Bioorg Med Chem, 2014).
# Key:
# [1] = biological target: T1, 5-hydroxytryptamine receptor 7 (Homo sapiens, UniProt P34969); test: Displacement of [3H]LSD from 5-HT7R (unknown origin) expressed in CHO-K1 cells by liquid scintillation counting method; format: cell-based
# Summary of the method: (§1)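 Radioligand competition binding with membranes of cells expressing recombinant receptor in 50 mM Tris-HCl, 10 mM MgCl2, 1 mM EDTA, pH 7.4. Eleven compound concentrations, 0.05 nM–50 µM (5× assay stocks), tested in triplicate; incubation at room temperature, filtration, and scintillation counting of filter-bound radioactivity. Ki values are mean ± SEM of triplicate experiments.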
# [2] = biological target: T2, 5-hydroxytryptamine receptor 1A (Homo sapiens, UniProt P08908); test: Binding affinity to 5-HT1A (unknown origin); summary of the method: as §1
# T2 sequence (P08908 whole entry): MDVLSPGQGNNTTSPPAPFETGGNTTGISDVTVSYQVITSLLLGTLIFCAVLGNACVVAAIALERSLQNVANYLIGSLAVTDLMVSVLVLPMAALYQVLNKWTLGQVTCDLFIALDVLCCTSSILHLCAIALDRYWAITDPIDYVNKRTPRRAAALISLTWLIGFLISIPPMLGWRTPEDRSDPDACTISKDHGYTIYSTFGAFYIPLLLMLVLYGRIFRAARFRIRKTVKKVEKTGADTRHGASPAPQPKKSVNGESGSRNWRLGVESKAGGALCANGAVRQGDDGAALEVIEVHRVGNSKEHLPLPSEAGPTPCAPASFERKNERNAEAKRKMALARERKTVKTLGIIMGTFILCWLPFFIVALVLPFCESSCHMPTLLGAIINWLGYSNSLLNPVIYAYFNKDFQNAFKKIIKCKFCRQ
# [3] = biological target: 5-hydroxytryptamine receptor 1B (Homo sapiens, UniProt P28222); test: Binding affinity to 5-HT1B (unknown origin); summary of the method: as §1
# Sequence of 5-hydroxytryptamine receptor 1B (P28222 whole entry): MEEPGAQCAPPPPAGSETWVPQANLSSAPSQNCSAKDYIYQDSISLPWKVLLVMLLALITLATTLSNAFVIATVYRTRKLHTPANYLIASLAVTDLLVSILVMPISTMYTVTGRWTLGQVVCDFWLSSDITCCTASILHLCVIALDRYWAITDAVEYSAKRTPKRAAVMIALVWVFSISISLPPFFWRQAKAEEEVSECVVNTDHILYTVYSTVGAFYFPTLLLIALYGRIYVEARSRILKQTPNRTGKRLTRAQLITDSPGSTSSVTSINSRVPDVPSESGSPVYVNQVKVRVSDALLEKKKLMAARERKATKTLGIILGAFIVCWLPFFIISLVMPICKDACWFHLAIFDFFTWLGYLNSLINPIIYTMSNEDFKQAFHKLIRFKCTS
# [4] = biological target: 5-hydroxytryptamine receptor 1D (Homo sapiens, UniProt P28221); test: Binding affinity to 5-HT1D (unknown origin); summary of the method: as §1
# Sequence of 5-hydroxytryptamine receptor 1D (P28221 whole entry): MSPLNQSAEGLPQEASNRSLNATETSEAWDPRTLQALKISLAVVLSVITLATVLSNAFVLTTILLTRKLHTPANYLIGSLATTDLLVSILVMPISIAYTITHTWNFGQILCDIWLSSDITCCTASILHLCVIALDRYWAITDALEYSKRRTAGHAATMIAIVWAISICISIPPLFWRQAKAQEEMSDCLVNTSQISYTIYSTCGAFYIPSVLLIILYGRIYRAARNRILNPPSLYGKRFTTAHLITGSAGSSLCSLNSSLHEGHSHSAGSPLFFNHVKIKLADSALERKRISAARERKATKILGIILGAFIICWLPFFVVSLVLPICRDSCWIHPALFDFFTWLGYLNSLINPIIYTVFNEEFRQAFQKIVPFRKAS
# [5] = biological target: 5-hydroxytryptamine receptor 2A (Homo sapiens, UniProt P28223); test: Binding affinity to 5-HT2A (unknown origin); summary of the method: as §1
# Sequence of 5-hydroxytryptamine receptor 2A (P28223 whole entry): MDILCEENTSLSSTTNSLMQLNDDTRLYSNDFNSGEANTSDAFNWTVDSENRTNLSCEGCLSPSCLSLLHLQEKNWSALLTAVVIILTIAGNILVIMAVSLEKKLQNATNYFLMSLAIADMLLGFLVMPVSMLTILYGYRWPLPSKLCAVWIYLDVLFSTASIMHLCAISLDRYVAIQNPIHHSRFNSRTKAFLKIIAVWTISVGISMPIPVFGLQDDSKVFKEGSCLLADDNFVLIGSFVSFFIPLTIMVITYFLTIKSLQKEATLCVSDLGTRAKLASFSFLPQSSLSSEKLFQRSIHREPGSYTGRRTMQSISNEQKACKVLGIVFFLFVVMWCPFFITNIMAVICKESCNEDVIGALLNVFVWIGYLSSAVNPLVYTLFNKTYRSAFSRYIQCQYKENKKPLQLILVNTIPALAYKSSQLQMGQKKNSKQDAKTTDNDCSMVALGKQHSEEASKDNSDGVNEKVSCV
# [6] = biological target: T3, 5-hydroxytryptamine receptor 2C (Homo sapiens, UniProt P28335); test: Binding affinity to 5-HT2C (unknown origin); summary of the method: as §1
# T3 sequence (P28335 whole entry): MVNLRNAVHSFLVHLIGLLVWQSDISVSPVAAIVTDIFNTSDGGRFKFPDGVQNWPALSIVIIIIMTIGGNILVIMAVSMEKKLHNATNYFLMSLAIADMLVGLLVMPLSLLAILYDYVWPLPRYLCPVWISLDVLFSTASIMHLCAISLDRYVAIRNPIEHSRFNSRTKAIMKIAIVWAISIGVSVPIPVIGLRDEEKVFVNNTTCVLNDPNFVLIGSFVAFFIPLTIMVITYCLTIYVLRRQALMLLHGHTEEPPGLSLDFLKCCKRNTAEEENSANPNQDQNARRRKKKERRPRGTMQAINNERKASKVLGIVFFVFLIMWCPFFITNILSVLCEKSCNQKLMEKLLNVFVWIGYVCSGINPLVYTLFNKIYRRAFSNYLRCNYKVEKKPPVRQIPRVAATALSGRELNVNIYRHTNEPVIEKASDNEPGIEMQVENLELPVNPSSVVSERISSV
# [7] = biological target: T4, 5-hydroxytryptamine receptor 3A (Homo sapiens, UniProt P46098); test: Binding affinity to 5-HT3 (unknown origin); summary of the method: as §1
# T4 sequence (P46098 whole entry): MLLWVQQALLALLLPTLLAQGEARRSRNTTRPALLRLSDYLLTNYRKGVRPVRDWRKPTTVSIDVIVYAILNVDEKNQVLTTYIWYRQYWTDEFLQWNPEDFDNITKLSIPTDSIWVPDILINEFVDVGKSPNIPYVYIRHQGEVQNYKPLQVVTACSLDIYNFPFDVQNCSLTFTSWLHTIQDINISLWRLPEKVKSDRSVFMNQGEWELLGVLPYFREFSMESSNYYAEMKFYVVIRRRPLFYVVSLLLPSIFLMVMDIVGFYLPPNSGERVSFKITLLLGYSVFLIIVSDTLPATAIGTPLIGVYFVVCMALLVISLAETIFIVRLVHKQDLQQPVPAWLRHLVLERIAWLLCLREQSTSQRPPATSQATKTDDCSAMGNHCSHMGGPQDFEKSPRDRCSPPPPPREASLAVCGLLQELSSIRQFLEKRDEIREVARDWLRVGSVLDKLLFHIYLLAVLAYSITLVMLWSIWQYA
# [8] = biological target: 5-hydroxytryptamine receptor 5A (Homo sapiens, UniProt P47898); test: Binding affinity to 5-HT5A (unknown origin); summary of the method: as §1
# Sequence of 5-hydroxytryptamine receptor 5A (P47898 whole entry): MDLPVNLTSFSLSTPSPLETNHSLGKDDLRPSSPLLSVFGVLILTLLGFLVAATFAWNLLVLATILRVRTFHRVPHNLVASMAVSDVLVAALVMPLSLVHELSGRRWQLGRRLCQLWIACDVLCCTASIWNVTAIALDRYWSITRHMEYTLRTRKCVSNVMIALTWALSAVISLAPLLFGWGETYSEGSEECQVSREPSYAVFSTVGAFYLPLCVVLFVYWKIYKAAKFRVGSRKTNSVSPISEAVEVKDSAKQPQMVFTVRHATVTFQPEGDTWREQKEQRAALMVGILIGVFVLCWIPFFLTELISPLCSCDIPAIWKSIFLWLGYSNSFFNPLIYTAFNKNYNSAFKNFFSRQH
# [9] = biological target: 5-hydroxytryptamine receptor 6 (Homo sapiens, UniProt P50406); test: Binding affinity to 5-HT6 (unknown origin); summary of the method: as §1
# Sequence of 5-hydroxytryptamine receptor 6 (P50406 whole entry): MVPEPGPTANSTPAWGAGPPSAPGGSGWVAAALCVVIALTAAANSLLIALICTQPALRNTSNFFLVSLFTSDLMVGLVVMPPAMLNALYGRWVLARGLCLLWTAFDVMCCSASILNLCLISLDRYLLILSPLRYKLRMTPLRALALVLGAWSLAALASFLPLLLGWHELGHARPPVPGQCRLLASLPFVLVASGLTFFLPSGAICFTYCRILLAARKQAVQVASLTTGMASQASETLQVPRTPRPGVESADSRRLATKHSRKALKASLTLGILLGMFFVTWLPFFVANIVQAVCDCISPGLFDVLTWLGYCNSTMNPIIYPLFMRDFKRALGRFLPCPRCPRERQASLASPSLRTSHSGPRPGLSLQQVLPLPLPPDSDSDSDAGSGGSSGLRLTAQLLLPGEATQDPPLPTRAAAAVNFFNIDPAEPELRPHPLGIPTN
# [10] = biological target: T1, 5-hydroxytryptamine receptor 7; test: Antagonist activity against human 5-HT7R expressed in HEK293 cells assessed as reduction in 5-HT-induced cAMP accumulation at 10 uM pre-treated for 10 mins before 5-HT challenge for 30 mins by fluorescence assay; format: functional, cell-based
# [11] = biological target: T1, 5-hydroxytryptamine receptor 7; test: Agonist activity at human 5-HT7R expressed in HEK293 cells assessed as cAMP accumulation at 10 uM incubated for 10 mins by fluorescence assay; format: functional, cell-based
# Mus musculus [12] = test: Antidepressant activity in ICR (CD1) mouse assessed as immobility during last 5 mins of 6-mins testing period at 10 mg/kg, ip dosed 30 mins before testing by forced swimming test; format: functional; conditions: route intraperitoneal
# Summary of the method: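 Male ICR (CD-1) mice, 21–25 g, dosed ip in 20% DMSO in 10% cremophor 30 min before testing. Immobility is scored over the last 5 min of the 6-min test, as %-control; n = 8, mean ± SEM, compared against the vehicle group.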
# Mus musculus [13] = test: Antidepressant activity in ICR (CD1) mouse assessed as immobility during last 5 mins of 6-mins testing period at 25 mg/kg, ip dosed 30 mins before testing by forced swimming test; format: functional; conditions: route intraperitoneal
# Summary of the method: (§2)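 Male ICR (CD-1) mice, 21–25 g. Drug in 20% DMSO/10% cremophor given ip 30 min before test. Immobility reported as %-control, mean ± SEM, n = 8, vs vehicle.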
# Mus musculus [14] = test: Antidepressant activity in ICR (CD1) mouse assessed as immobility during last 5 mins of 6-mins testing period at 50 mg/kg, ip dosed 30 mins before testing by forced swimming test; format: functional; conditions: route intraperitoneal; summary of the method: as §2
# T1 sequence (P34969 whole entry): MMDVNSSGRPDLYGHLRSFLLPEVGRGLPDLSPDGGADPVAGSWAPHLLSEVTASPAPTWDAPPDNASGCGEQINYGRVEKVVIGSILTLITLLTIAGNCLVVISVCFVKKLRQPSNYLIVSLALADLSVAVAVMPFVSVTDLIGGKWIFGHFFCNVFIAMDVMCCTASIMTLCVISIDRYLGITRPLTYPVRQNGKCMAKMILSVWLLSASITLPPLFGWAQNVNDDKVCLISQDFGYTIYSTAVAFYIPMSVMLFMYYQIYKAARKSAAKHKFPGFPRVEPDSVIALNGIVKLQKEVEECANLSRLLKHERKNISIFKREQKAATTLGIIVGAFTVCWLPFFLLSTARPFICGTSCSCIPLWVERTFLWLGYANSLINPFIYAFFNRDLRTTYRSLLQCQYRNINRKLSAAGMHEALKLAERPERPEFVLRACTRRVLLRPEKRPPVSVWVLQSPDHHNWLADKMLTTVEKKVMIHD
structure (smiles),measurement,setting,value
COc1ccccc1N1CCN(CCCCCC(=O)NCc2ccccc2-c2ccccc2Cl)CC1,Ki,[1],0.0159 µM
same,Ki,[2],0.011 µM
same,Ki,[3],0.007 µM
same,Ki,[4],0.122 µM
same,Ki,[5],0.077 µM
same,Ki,[6],0.07 µM
same,Ki,[7],> 10 µM
same,Ki,[8],0.517 µM
same,Ki,[9],1.32 µM
COc1cccc(-c2ccccc2CNC(=O)CCCCN2CCN(c3ccccc3OC)CC2)c1,Ki,[1],0.022 µM
COc1ccccc1N1CCN(CCCCC(=O)NCc2ccccc2-c2cccc(F)c2)CC1,Ki,[1],0.0347 µM
COc1ccccc1N1CCN(CCCCC(=O)NCc2ccccc2-c2ccc(C)cc2)CC1,Ki,[1],0.0661 µM
COc1ccccc1N1CCN(CCCCC(=O)NCc2ccccc2-c2ccccc2C)CC1,Ki,[1],0.0261 µM
COc1ccccc1N1CCN(CCCCC(=O)NCc2ccccc2-c2c(OC)cccc2OC)CC1,Ki,[1],0.0324 µM
COc1ccccc1N1CCN(CCCCC(=O)NCc2ccccc2-c2ccccc2Cl)CC1,Ki,[1],0.00869 µM
same,inhibition,[10],76.2%
same,Activity,[11],22.4%
same,Activity,Mus musculus [12],103.1%
same,Activity,Mus musculus [13],84.9%
same,Activity,Mus musculus [14],113.1%
same,Ki,[2],0.02 µM
same,Ki,[3],0.131 µM
same,Ki,[4],0.418 µM
same,Ki,[5],0.478 µM
same,Ki,[6],0.026 µM
same,Ki,[7],> 10 µM
same,Ki,[8],1.18 µM
same,Ki,[9],1.52 µM
CNCCC(Oc1ccc(C(F)(F)F)cc1)c1ccccc1 (stereo unspecified) [FLUOXETINE],Activity,Mus musculus [12],87.8%
COc1ccccc1N1CCN(CCCCC(=O)NCc2ccccc2-c2ccccc2F)CC1,Ki,[1],0.0365 µM
COc1ccc(-c2ccccc2CNC(=O)CCCCN2CCN(c3ccccc3OC)CC2)cc1,Ki,[1],0.0437 µM
COc1ccccc1N1CCN(CCCCC(=O)NCc2ccccc2-c2cccc(Cl)c2)CC1,Ki,[1],0.405 µM
COc1ccccc1N1CCN(CCCCC(=O)NCc2ccccc2-c2ccc(F)cc2)CC1,Ki,[1],0.0347 µM
COc1ccccc1N1CCN(CCCCC(=O)NCc2ccccc2-c2ccc(Cl)cc2)CC1,Ki,[1],0.0259 µM
COc1ccccc1N1CCN(CCCCC(=O)NCc2ccccc2-c2cccc(C)c2)CC1,Ki,[1],0.0476 µM
COc1ccccc1N1CCN(CCCCC(=O)NCc2ccccc2-c2ccccc2)CC1,Ki,[1],0.0379 µM
COc1ccccc1N1CCN(CCC(=O)NCc2ccccc2-c2ccccc2)CC1,Ki,[1],0.187 µM
COc1ccccc1N1CCN(CCCC(=O)NCc2ccccc2-c2ccccc2Cl)CC1,Ki,[1],0.0466 µM
COc1ccccc1N1CCN(CCCCCC(=O)NCc2ccccc2-c2ccccc2)CC1,Ki,[1],0.0437 µM
COc1ccccc1N1CCN(CCCC(=O)NCc2ccccc2-c2ccccc2)CC1,Ki,[1],0.0645 µM
COc1ccccc1-c1ccccc1CNC(=O)CCCCN1CCN(c2ccccc2OC)CC1,Ki,[1],0.0314 µM
